Source: PMC3710193 (Journal of immunology (Baltimore, Md. : 1950), 2011)
pKd: −log10 of the molar value. “And” between values parts separate entries of the source, which are not always exact repeats. Equal values may be shown once.

Legend:
[1] = target: T1, Vβ8.2 NKT TCR (Vα14-Vβ8.2) / CD1d-Ag (Mus musculus, UniProt P11609+Z9CWY5XBV8); assay: SPR of Vβ8.2 NKT TCR binding to glycolipid-loaded CD1d; conditions: for ka / kd: SPR kinetic experiment, 25°C, 1:1 Langmuir model
T1 sequence (P11609 22-305 limits assumed): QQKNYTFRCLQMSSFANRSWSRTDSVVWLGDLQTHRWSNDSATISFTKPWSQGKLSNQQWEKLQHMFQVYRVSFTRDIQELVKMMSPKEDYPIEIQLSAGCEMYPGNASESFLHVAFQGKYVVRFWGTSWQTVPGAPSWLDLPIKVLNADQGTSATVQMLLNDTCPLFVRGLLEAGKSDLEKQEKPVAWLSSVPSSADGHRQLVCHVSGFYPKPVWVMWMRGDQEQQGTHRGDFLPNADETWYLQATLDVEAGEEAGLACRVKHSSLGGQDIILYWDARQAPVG
T1 sequence (P01887 21-119): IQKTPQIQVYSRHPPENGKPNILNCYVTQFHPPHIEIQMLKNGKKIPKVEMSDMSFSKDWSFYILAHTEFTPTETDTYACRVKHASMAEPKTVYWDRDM

Vβ7 NKT TCR / CD1d-Ag = assay: SPR of Vβ7 NKT TCR binding to glycolipid-loaded CD1d; parameters: species or system mouse
Summary of the method: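 Refolded mouse Vα14-Vβ7 NKT TCR flowed over glycolipid-loaded mouse CD1d (baculovirus-expressed, BirA/His-tagged) captured on streptavidin chips; CD1d-endogenous lipid surface subtracted. 25°C, HEPES buffer pH 7.4, 150 mM NaCl, 0.005% P20. Kinetics: 300–500 RU, 0.19–25 μM, 50 μl/min for 60 s, 1:1 Langmuir fit, duplicate. Steady-state: 2000 RU, 0.039–40 μM, 5 μl/min for 90 s, one-site fit.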

spleen NKT cells [2] = assay: Intracellular cytokine staining for IFN-γ in spleen NKT cells at 8 hours; type: cell-based, C57BL/6 mice; conditions: highest dose 100 ng/ml, ICS
Summary of the method: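 Splenocytes from C57BL/6 mice (5×10^5/well) were cultured 8 hr with test glycolipid (100, 10, 1 ng/ml), with Golgistop for the final 4 hr. Four replicate wells were pooled per determination. Cells were surface-stained with glycolipid-loaded CD1d tetramer-PE and anti-TCR-β, fixed, permeabilised and stained for intracellular IFN-γ. Mean ± SEM of three experiments, each the mean of duplicate cultures.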

spleen cells = assay: Cytometric bead array of 72 hr splenocyte culture supernatants; type: cell-based, C57BL/6 mice; conditions: 72 hr spleen cell cultures, CBA
Summary of the method: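 C57BL/6 splenocytes (5×10^5/well) pulsed with test glycolipid at 100, 10 or 1 ng/ml and cultured overnight. Medium was then replaced without further glycolipid, and supernatants were harvested at 72 hr. Mean ± SEM of three independent experiments (IL-10: two), each the mean of duplicate cultures.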

spleen NKT cells [3] = assay: CFSE proliferation assay of spleen NKT cells; type: cell-based, C57BL/6 mice; conditions: 72 hr, 100, 10 and 1 ng/ml
NKT cells = assay: In vivo stimulation of NKT cells, serum cytokines by cytometric bead array; parameters: species or system mice; conditions: 1 μg i.p.
Summary of the method: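 Mice received 1 μg test glycolipid i.p. in 200 μL PBS. Serum was collected at 2 and 24 hr, and IFN-γ and IL-4 were quantified by cytometric bead array. Ratio taken as serum IFN-γ at 24 hr over IL-4 at 2 hr. Results combine three independent experiments, 10 mice per group.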

[4] = Vβ7 TCR, SPR kinetic experiment, 25°C, 1:1 Langmuir model

Row | SMILES | pKd ([1]; KD(eq), Vβ8.2 TCR, steady-state affinity determined in separate experiment) | NKT TCR affinity relative to CD1d-α-GalCer interaction (fold lower) ([1]; Vβ8.2 NKT TCR) | ka ([1]; Vβ8.2 TCR) | kd ([1]; Vβ8.2 TCR) | NKT TCR affinity relative to CD1d-α-GalCer interaction (fold lower) (Vβ7 NKT TCR / CD1d-Ag; Vβ7 NKT TCR) | IFN-γ+ NKT cells (spleen NKT cells [2]) | cytokine amounts, fold lower compared to α-GalCer (spleen cells) | NKT cell proliferation (in words) (spleen NKT cells [3]) | ratio of peak IFN-γ response (24 hours) to peak IL-4 response (2 hours) (NKT cells; serum) | serum IFN-γ production in vivo compared to α-GalCer (NKT cells; serum at 2 and 24 hr) | serum IL-4 production in vivo compared to α-GalCer (NKT cells; serum at 2 and 24 hr) | pKd ([1]; affinity (KD(eq)), Vβ8.2 NKT TCR, response at equilibrium) | ka (Vβ7 NKT TCR / CD1d-Ag; [4]) | kd (Vβ7 NKT TCR / CD1d-Ag; [4])
1 | CCCCCCCCCCCCCCCCCCCCCCCCCC(=O)N[C@@H](CC[C@H]1O[C@H](CO)[C@H](O)[C@H](O)[C@H]1O)[C@H](O)[C@H](O)CCCCCCCCCCCCCC [α-C-GalCer] | ~5.70 and 5.70 | approximately 10 fold | 225000 M⁻¹ s⁻¹ and 225000 ± 41000 M⁻¹ s⁻¹ | 0.29 s⁻¹ and 0.29 ± 0.02 s⁻¹ | approximately 10 fold | ~ 12% | 2–5 fold | little difference in the proliferative response | Th1-like bias | lower amounts | lower amounts |  |  | 
2 | CCCCCCCCCCCCCCCCCCCCCCCCCC(=O)N[C@@H](CO[C@H]1O[C@H](CO)[C@H](O)[C@H](O)[C@H]1O)[C@H](O)[C@H](O)CCCCCCCCCCCCCC [α-GalCer, α-galactosylceramide, reference compound] |  |  | 162000 M⁻¹ s⁻¹ and 162000 ± 9500 M⁻¹ s⁻¹ | 0.02 s^−1 and 0.02 ± 4.5×10^−4 s^−1 |  | approximately 25% |  |  |  |  |  | 6.52 | 231000 ± 31500 M⁻¹ s⁻¹ | 0.09 ± 0.003 s⁻¹
